Data as given in ChEMBL document CHEMBL1921792, “Synthesis and anticonvulsant activity of trans- and cis-2-(2,6-dimethylphenoxy)-N-(2- or 4-hydroxycyclohexyl)acetamides and their amine analogs” (Bioorg Med Chem, 2011).

Assays:
Rattus norvegicus [1] = experiment: Neurotoxicity in rat assessed as neurological deficit at 125 mg/kg, po after 0.25 hrs; assay type: toxicity, organism-based; set-up: dose 125 mg/kg, route oral; conditions: in vivo
Outline: (§1)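 Rats given the compound, suspended in 0.5% methylcellulose, by the stated route and dose. Neurological deficit was recorded at the listed times as ataxia and loss of placing response and muscle tone. Reported as number of rats showing toxicity/number tested.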

Rattus norvegicus [2] = experiment: Neurotoxicity in rat assessed as neurological deficit at 250 mg/kg, po after 0.25 hrs; assay type: toxicity, organism-based; set-up: dose 250 mg/kg, route oral; conditions: in vivo; outline: as §1
Rattus norvegicus [3] = experiment: Neurotoxicity in rat assessed as neurological deficit at 30 mg/kg, po after 1 hr […]; assay type: toxicity, organism-based; set-up: dose 30 mg/kg, route oral; conditions: in vivo; outline: as §1
Rattus norvegicus [4] = experiment: Neurotoxicity in rat assessed as neurological deficit at 250 mg/kg, po after 8 hrs; assay type: toxicity, organism-based; set-up: dose 250 mg/kg, route oral; conditions: in vivo; outline: as §1
Rattus norvegicus [5] = experiment: Neurotoxicity in rat assessed as neurological deficit at 500 mg/kg, po after 4 hrs; assay type: toxicity, organism-based; set-up: dose 500 mg/kg, route oral; conditions: in vivo
Outline: (§2)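 Rats dosed orally with test agent suspended in 0.5% methylcellulose and observed for up to 24 h (time-to-peak-effect design). Neurological deficit was scored as ataxia with loss of placing response and muscle tone. Two rats per dose per time point; results given as number toxic/number tested.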

Mus musculus [6] = experiment: Anticonvulsant activity in ip dosed mouse assessed as time to show peak effect of protection against maximal electric shock-induced seizures; assay type: functional
Outline: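 Time-to-peak-effect assay: MES protection read at 0.25–4 h after dosing. Mice ip (60–130 mg/kg), rats po (15 or 30 mg/kg) or ip (30 mg/kg). Groups of 4–8; result is protected/tested.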

Mus musculus [7] = experiment: Neurotoxicity in mouse assessed as inability to maintain equilibrium on rotarod at 30 mg/kg, ip after 0.5 hrs by rotarod test; assay type: toxicity, organism-based; set-up: dose 30 mg/kg, route intraperitoneal; conditions: in vivo
Outline: (§3)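 Drug given ip to mice as a suspension in 0.5% methylcellulose. At the stated time after dosing, each mouse was placed on a 1 inch knurled rod turning at 6 rpm. Neurotoxicity = inability to stay balanced at least 1 min in each of three trials. Scored as animals toxic/animals tested in small groups.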

Rattus norvegicus [8] = experiment: Neurotoxicity in rat assessed as neurological deficit at 250 mg/kg, po after 2 hrs; assay type: toxicity, organism-based; set-up: dose 250 mg/kg, route oral; conditions: in vivo; outline: as §1
Rattus norvegicus [9] = experiment: Neurotoxicity in rat assessed as neurological deficit at 250 mg/kg, po after 4 hrs; assay type: toxicity, organism-based; set-up: dose 250 mg/kg, route oral; conditions: in vivo; outline: as §1
Mus musculus [10] = experiment: Anticonvulsant activity in ip dosed mouse assessed as protection against maximal electric shock-induced seizures; assay type: functional; conditions: Mus musculus, ip; read-out: ED50
Mus musculus [11] = experiment: Neurotoxicity in mouse assessed as inability to maintain equilibrium on rotarod at 300 mg/kg, ip after 4 hrs by rotarod test; assay type: toxicity, organism-based; set-up: dose 300 mg/kg, route intraperitoneal; conditions: in vivo; outline: as §3
Mus musculus [12] = experiment: Neurotoxicity in mouse assessed as inability to maintain equilibrium on rotarod at 300 mg/kg, ip after 0.5 hrs by rotarod test; assay type: toxicity, organism-based; set-up: dose 300 mg/kg, route intraperitoneal; conditions: in vivo; outline: as §3
Rattus norvegicus [13] = experiment: Neurotoxicity in rat assessed as neurological deficit at 500 mg/kg, po after 6 hrs; assay type: toxicity, organism-based; set-up: dose 500 mg/kg, route oral; conditions: in vivo; outline: as §2
Rattus norvegicus [14] = experiment: Neurotoxicity in rat assessed as neurological deficit at 30 mg/kg, po after 4 hrs by rotarod test; assay type: toxicity, organism-based; set-up: dose 30 mg/kg, route oral; conditions: in vivo; outline: as §1
Rattus norvegicus [15] = experiment: Neurotoxicity in rat assessed as neurological deficit at 125 mg/kg, po after 1 hr; assay type: toxicity, organism-based; set-up: dose 125 mg/kg, route oral; conditions: in vivo; outline: as §1
Mus musculus [16] = experiment: Neurotoxicity in mouse assessed as inability to maintain equilibrium on rotarod at 130 mg/kg, ip after 0.25 hrs using rotarod test; assay type: toxicity, organism-based; set-up: dose 130 mg/kg, route intraperitoneal; conditions: in vivo; outline: as §3
[17] = Neurotoxicity in po dosed rat assessed as neurological deficit […]; assay type: toxicity, organism-based; conditions: in vivo
Outline: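 Rats dosed orally with a suspension in 0.5% methylcellulose. Neurological deficit judged by ataxia and loss of placing response and muscle tone.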

Rattus norvegicus [18] = experiment: Neurotoxicity in rat assessed as neurological deficit at 500 mg/kg, po after 24 hrs; assay type: toxicity, organism-based; set-up: dose 500 mg/kg, route oral; conditions: in vivo; outline: as §1
Mus musculus [19] = experiment: Neurotoxicity in mouse assessed as inability to maintain equilibrium on rotarod at 130 mg/kg, ip after 2 hrs using rotarod test; assay type: toxicity, organism-based; set-up: dose 130 mg/kg, route intraperitoneal; conditions: in vivo; outline: as §3
Mus musculus [20] = experiment: Neurotoxicity in mouse assessed as inability to maintain equilibrium on rotarod at 130 mg/kg, ip after 0.5 hrs using rotarod test; assay type: toxicity, organism-based; set-up: dose 130 mg/kg, route intraperitoneal; conditions: in vivo; outline: as §3
Rattus norvegicus [21] = experiment: Neurotoxicity in rat assessed as neurological deficit at 30 mg/kg, po after 0.25 hrs […]; assay type: toxicity, organism-based; set-up: dose 30 mg/kg, route oral; conditions: in vivo; outline: as §1
Rattus norvegicus [22] = experiment: Neurotoxicity in rat assessed as neurological deficit at 125 mg/kg, po after 2 hrs; assay type: toxicity, organism-based; set-up: dose 125 mg/kg, route oral; conditions: in vivo; outline: as §1
Rattus norvegicus [23] = experiment: Neurotoxicity in rat assessed as neurological deficit at 30 mg/kg, po after 0.5 hrs […]; assay type: toxicity, organism-based; set-up: dose 30 mg/kg, route oral; conditions: in vivo; outline: as §1
Rattus norvegicus [24] = experiment: Neurotoxicity in rat assessed as neurological deficit at 62.5 mg/kg, po after 2 hrs; assay type: toxicity, organism-based; set-up: dose 62.5 mg/kg, route oral; conditions: in vivo; outline: as §2
Rattus norvegicus [25] = experiment: Neurotoxicity in rat assessed as neurological deficit at 62.5 mg/kg, po after 4 hrs; assay type: toxicity, organism-based; set-up: dose 62.5 mg/kg, route oral; conditions: in vivo; outline: as §2
Rattus norvegicus [26] = experiment: Neurotoxicity in rat assessed as neurological deficit at 62.5 mg/kg, po after 8 hrs; assay type: toxicity, organism-based; set-up: dose 62.5 mg/kg, route oral; conditions: in vivo; outline: as §2
Mus musculus [27] = experiment: Neurotoxicity in mouse assessed as inability to maintain equilibrium on rotarod at 100 mg/kg, ip after 4 hrs by rotarod test; assay type: toxicity, organism-based; set-up: dose 100 mg/kg, route intraperitoneal; conditions: in vivo; outline: as §3

For `Cc1cccc(C)c1OCC(=O)NC1CCCCC1O.Cl` (racemic; 1), the Activity (Rattus norvegicus [1]) was “Non-toxic”, the Activity (Rattus norvegicus [2]) was “Non-toxic” and the Activity (Rattus norvegicus [3]) was “Non-toxic”. The Activity (Rattus norvegicus [4]) was “Non-toxic”, the Activity (Rattus norvegicus [5]) was “Non-toxic” and the Time (Mus musculus [6]) was 0.25 h. The Activity (Mus musculus [7]) was “Non-toxic”, the Activity (Rattus norvegicus [8]) was “Non-toxic” and the Activity (Rattus norvegicus [9]) was “Non-toxic”. The ED50 (Mus musculus [10]) was 43 mg/kg, the Activity (Mus musculus [11]) was “Non-toxic” and the Activity (Mus musculus [12]) was “Toxic”. For the same molecule, the Activity (Rattus norvegicus [13]) was “Non-toxic”, the Activity (Rattus norvegicus [14]) was “Non-toxic” and the Activity (Rattus norvegicus [15]) was “Non-toxic”. For the same molecule, the Activity (Mus musculus [16]) was “Toxic”, the TD50 [17] was > 500 mg/kg and the Activity (Rattus norvegicus [18]) was “Non-toxic”. The Activity (Mus musculus [19]) was “Non-toxic”, the Activity (Mus musculus [20]) was “Non-toxic” and the Activity (Rattus norvegicus [21]) was “Non-toxic”. For the same molecule, the Activity (Rattus norvegicus [22]) was “Non-toxic”, the Activity (Rattus norvegicus [23]) was “Non-toxic” and the Activity (Rattus norvegicus [24]) was “Non-toxic”. For the same molecule, the Activity (Rattus norvegicus [25]) was “Non-toxic”, the Activity (Rattus norvegicus [26]) was “Non-toxic” and the Activity (Mus musculus [27]) was “Non-toxic”.
